Test results: ChEMBL document CHEMBL1122206, “Use of adenine nucleotide derivatives to assess the potential of exo-active-site-directed reagents as species- or isozyme-specific enzyme inactivators. 5. Interactions of adenosine 5'-triphosphate derivatives with rat pyruvate kinases, Escherichia coli thymidine kinase, and yeast and rat …” (1982)

Key:
[1] = molecular target: T1, Hexokinase-2 (Rattus norvegicus) (UniProt P27881); test: Substrate activity against Rat hexokinase II as 1:1 Mg complex at 5.0 mM
T1 sequence (whole entry): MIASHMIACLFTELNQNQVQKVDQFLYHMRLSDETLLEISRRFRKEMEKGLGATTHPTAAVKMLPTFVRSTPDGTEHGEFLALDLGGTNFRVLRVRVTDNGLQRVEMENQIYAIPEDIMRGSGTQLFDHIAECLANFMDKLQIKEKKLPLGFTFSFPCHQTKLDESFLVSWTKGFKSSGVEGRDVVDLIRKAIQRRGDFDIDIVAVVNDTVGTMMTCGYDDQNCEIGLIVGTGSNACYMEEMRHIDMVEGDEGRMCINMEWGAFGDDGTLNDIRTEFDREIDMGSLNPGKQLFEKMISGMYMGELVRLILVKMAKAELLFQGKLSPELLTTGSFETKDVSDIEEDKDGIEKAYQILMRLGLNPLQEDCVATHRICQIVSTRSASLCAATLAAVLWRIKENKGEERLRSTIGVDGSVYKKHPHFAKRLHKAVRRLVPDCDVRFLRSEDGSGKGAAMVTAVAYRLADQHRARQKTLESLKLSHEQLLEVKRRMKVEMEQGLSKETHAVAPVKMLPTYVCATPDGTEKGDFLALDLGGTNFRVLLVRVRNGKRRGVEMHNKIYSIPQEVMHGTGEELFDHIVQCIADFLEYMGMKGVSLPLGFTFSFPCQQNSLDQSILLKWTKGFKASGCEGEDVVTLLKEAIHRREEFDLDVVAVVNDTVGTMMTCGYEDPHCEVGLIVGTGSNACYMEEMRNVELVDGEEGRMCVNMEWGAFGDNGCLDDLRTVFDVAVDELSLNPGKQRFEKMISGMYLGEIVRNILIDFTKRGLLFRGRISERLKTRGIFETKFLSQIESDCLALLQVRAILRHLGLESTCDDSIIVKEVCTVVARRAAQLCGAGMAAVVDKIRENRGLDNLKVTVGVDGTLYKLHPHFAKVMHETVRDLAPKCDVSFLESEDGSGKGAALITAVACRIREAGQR
In short: (§1)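 Hexokinase activity read at 22 °C as A340 change, coupled to glucose-6-phosphate dehydrogenase, in 0.05 M Tris-HCl pH 7.6 with 6.6 mM MgCl2, 10 mM α-D-glucose and 0.93 mM NADP. Donor was 5.0 mM MgATP derivative (1:1 Mg complex) in place of ATP. Yeast HK was isoelectric-focused. Rat HK I and III came from electrofocused liver extract, HK II from dialysed muscle extract.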

[2] = tested on: Saccharomyces cerevisiae; test: Substrate activity against yeast hexokinase as 1:1 Mg complexes at 5.0 mM; in short: as §1
[3] = Tested for the velocity of 2.8 mM compound relative to that of 2.8 mM MgATP in the assay
In short: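 E. coli TK substrate test. 0.5 h after adding inhibitor, the mixture was diluted to 2.8 mM derivative in thymidine assay medium without ATP and with 1.42 mM MnCl2. Incubated 15 min at 37 °C, in the linear range. [14C]TMP formed was compared with that from 2.8 mM ATP under the same conditions.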

[4] = Substrate concentration for half maximal velocity was reported for rat hexokinase II
In short: (§2)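 Coupled glucose-6-phosphate dehydrogenase/NADP assay: A340 rate at 22 °C in 0.05 M Tris-HCl pH 7.6 with 6.6 mM MgCl2, 10 mM α-D-glucose and 0.93 mM NADP, nucleotide varied. KM was taken from linear double-reciprocal plots. Rat HK I and III came from electrofocused, dialysed liver extract, HK II from dialysed muscle extract, and yeast HK was isoelectric-focused.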

[5] = Substrate concentration for half maximal velocity was reported for yeast hexokinase; in short: as §2
[6] = Compound was tested for substrate constants with yeast hexokinase. Maximal velocity Vmax was reported
In short: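 Hexokinase KM and Vmax taken from linear double-reciprocal plots of initial velocity vs. nucleotide level. Assays at 22 °C, coupled to glucose-6-phosphate dehydrogenase (A340), in 0.05 M Tris-HCl pH 7.6 with 6.6 mM MgCl2, 10 mM glucose and 0.93 mM NADP. Yeast HK was isoelectric-focused. Rat HK I and III came from liver, HK II from muscle (male Sprague-Dawley).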

[7] = molecular target: T1, Hexokinase-2 (Rattus norvegicus); test: Time dependent inhibition of hexokinase 2 activity after 6 h, at 5 mM compound
[8] = molecular target: T2, Hexokinase-1 (Rattus norvegicus) (UniProt P05708); test: Time dependent inhibition of Hexokinase type I activity after 6 h, at 22 degrees celsius, at 5 mM compound
T2 sequence (whole entry): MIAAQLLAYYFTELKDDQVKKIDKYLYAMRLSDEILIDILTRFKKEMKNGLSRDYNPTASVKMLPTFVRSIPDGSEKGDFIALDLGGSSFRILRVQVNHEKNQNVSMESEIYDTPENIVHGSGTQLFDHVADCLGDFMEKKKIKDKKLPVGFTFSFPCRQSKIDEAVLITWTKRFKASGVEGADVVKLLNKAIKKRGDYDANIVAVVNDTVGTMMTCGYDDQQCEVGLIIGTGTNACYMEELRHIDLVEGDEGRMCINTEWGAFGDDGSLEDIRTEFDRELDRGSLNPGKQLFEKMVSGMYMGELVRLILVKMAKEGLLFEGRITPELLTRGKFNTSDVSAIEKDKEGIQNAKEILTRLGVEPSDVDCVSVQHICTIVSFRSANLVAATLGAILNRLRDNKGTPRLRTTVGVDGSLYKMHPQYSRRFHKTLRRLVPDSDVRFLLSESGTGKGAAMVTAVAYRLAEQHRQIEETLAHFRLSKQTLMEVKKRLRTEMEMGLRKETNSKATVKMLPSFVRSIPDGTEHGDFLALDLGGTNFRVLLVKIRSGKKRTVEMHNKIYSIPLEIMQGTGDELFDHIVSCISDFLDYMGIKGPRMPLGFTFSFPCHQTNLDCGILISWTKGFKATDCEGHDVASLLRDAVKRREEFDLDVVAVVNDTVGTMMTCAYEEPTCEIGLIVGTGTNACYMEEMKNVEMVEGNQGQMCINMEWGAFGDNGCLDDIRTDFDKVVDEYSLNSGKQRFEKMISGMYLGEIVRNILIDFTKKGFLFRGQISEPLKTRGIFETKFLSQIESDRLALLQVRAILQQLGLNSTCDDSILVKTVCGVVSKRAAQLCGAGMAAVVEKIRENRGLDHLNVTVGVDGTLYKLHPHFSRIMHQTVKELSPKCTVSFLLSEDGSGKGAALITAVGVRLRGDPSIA

[9] = molecular target: Thymidine kinase (Escherichia coli) (UniProt P23331); test: Compound was tested for the loss of thymidine kinase activity from Escherichia coli after 6 hr at 0 degrees C at 10 mM
Sequence of Thymidine kinase (Escherichia coli) (P23331 whole entry, looked up): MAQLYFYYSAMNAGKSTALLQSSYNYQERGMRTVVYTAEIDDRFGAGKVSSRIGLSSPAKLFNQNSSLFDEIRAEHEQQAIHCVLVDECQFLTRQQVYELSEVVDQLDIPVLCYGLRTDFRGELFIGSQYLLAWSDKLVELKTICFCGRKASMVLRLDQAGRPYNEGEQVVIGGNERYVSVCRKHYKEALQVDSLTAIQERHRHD

Question: With `Nc1ncnc2c1ncn2[C@@H]1O[C@H](COP(=O)(O)OP(=O)(O)OP(=O)(O)O)[C@@H](O)[C@H]1O` as the compound, how does the Relative velocity [1] read?
Answer: 1

Question: And the Relative velocity [2]?
Answer: 1

Question: And the Velocity [3]?
Answer: 100%

Question: What about the Km [4] of the same compound?
Answer: 710 µM

Question: And the Km [5]?
Answer: 130 µM

Question: And the Vmax [6]?
Answer: 100%

Question: And the inhibition [7]?
Answer: 0%

Question: What about the inhibition [8] of the same compound?
Answer: 0%

Question: And the inhibition [9]?
Answer: 0%
